Reference: ChEMBL document CHEMBL4414574, “Structure-Based Discovery and Development of a Series of Potent and Selective Bromodomain and Extra-Terminal Protein Inhibitors” (J Med Chem, 2019)
Active and inactive are the calls of the source. The calls are words filed in the database; no cut-off is given here.

Key:
[1] = molecular target: Proto-oncogene tyrosine-protein kinase Src (Homo sapiens) (UniProt P12931); assay: Inhibition of Src (unknown origin) at 10 uM using poly (Glu, Tyr) 4:1 as substrate after 60 mins by ELISA
[2] = Cmax in rat plasma at 50 mg/kg, po; format: ADME, organism-based; set-up: dose 50 mg/kg, route oral
[3] = molecular target: Transcription initiation factor TFIID subunit 1 (Homo sapiens) (UniProt P21675); assay: Binding affinity to human partial length TAF1 bromodomain 2 (D1521 to D1656 residues) expressed in Escherichia coli BL21 cells assessed as residual binding level at 1 uM measured after 1 hr by quantitative PCR based BROMOscan assay relative to control
In short: (§1)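 Bromodomain panel screen (32 bromodomains) run at 1 μM single concentration; primary binding reported as 'Percent Control', lower values meaning stronger interaction.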

[4] = molecular target: Voltage-gated inwardly rectifying potassium channel KCNH2 (Homo sapiens, UniProt Q12809); assay: Inhibition of human ERG at 40 uM by automatic patch clamp method
MV4-11 [5] = assay: Induction of apoptosis in human MV4-11 cells assessed as reduction in BID level after 24 hrs by Western blot analysis; format: functional, cell-based
In short: (§2)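 MV4-11 cells exposed to compound at the indicated doses for 24 h; lysates probed by Western blotting for the target protein, with GAPDH as loading control.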

MV4-11 [6] = assay: Induction of apoptosis in human MV4-11 cells assessed as induction of PARP cleavage at 10 to 1000 nM after 24 hrs by Western blot analysis; format: functional, cell-based; in short: as §2
[7] = Drug uptake in tumor of Balb/c nude mouse xenografted with human MV4-11 cells at 25 to 50 mg/kg, po measured after 8 hrs; format: ADME, organism-based, Neoplasm; settings: in vivo
In short: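 MV4-11 xenografts in BALB/c nude mice given oral compound; drug concentrations in plasma and tumor tissue measured at 1 h and 8 h after dosing.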

[8] = Half life in dog plasma at 3 mg/kg, po; format: ADME, organism-based, Canis lupus familiaris
[9] = AUC (0 to t) in dog plasma at 3 mg/kg, po; format: ADME, organism-based, Canis lupus familiaris
In short: (§3)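 Compound was given orally or intravenously in 1% DMSO/0.5% HPMC vehicle. Concentrations in plasma, or in brain where stated, gave Tmax, Cmax, T1/2, AUC0-t and AUC0-inf.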

[10] = AUC (0 to infinity) in ICR mouse brain at 50 mg/kg, po administered via gavage measured after 0.25 to 24 hrs by UPLC/MS analysis; format: ADME, organism-based; set-up: dose 50 mg/kg, route oral, time infinity
In short: (§4)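 Male ICR mice were dosed orally in 1% DMSO/0.5% HPMC vehicle. Plasma (and brain, where stated) concentrations gave Tmax, Cmax, T1/2, AUC0-t and AUC0-inf.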

[11] = molecular target: T1, Bromodomain-containing protein 4 (Homo sapiens, UniProt O60885); assay: Inhibition of BRD4 in human MV4-11 cells assessed as reduction in BCL2 phosphorylation at Thr56 residues after 24 hrs by Western blot analysis; format: cell-based
In short: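 MV4-11 cells exposed to graded doses for 24 h; lysates immunoblotted for phospho-BCL2, with GAPDH as loading control.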

[12] = AUC (0 to infinity) in ICR mouse plasma at 50 mg/kg, po administered via gavage measured after 0.25 to 24 hrs by UPLC/MS analysis; format: ADME, organism-based; set-up: dose 50 mg/kg, route oral, time infinity; in short: as §4
[13] = Half life in mouse liver microsomes at 1 uM preincubated for 5 mins followed by NADPH addition and measured after 5 to 30 mins by LC/MS/MS analysis; format: ADME, Microsome; settings: microsomes, 1 µM
[14] = molecular target: Bromodomain testis-specific protein (Homo sapiens) (UniProt Q58F21); assay: Binding affinity to human partial length BRDT bromodomain 1 (N21 to E137 residues) expressed in Escherichia coli BL21 cells assessed as residual binding level at 1 uM measured after 1 hr by quantitative PCR based BROMOscan assay relative to control
In short: (§5)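 A BROMOScan competition-binding panel of 32 bromodomains was run at a single 1 μM compound concentration. Results are primary-screen 'Percent Control', where lower values indicate stronger binding.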

[15] = Half life in dog liver microsomes; format: ADME, Canis lupus familiaris, Microsome
NCI-H522 = assay: Antiproliferative activity against human NCI-H522 cells after 72 hrs by CCK8 or SRB assay; format: functional, cell-based
[16] = molecular target: Insulin-like growth factor 1 receptor (Homo sapiens) (UniProt P08069); assay: Inhibition of IGF1R (unknown origin) at 10 uM using poly (Glu, Tyr) 4:1 as substrate after 60 mins by ELISA
[17] = molecular target: Protein polybromo-1 (Homo sapiens) (UniProt Q86U86); assay: Binding affinity to human partial length PB1 bromodomain 5 (S645 to D766 residues) expressed in Escherichia coli BL21 cells assessed as residual binding level at 1 uM measured after 1 hr by quantitative PCR based BROMOscan assay relative to control; in short: as §1
[18] = AUC (0 to infinity) in dog plasma at 1 mg/kg, iv; format: ADME, organism-based, Canis lupus familiaris; set-up: dose 1 mg/kg, time infinity, route intravenous; in short: as §3
[19] = AUC (0 to t) in rat plasma at 50 mg/kg, po; format: ADME, organism-based; in short: as §3
MV4-11 [20] = assay: Antitumor activity against human MV4-11 cells xenografted in Balb/c nude mouse assessed as tumor growth inhibition at 25 mg/kg, po administered once daily and measured twice a week by caliper method relative to control; format: functional; settings: MV4-11, po, read-out: TGI
[21] = molecular target: Histone acetyltransferase p300 (Homo sapiens) (UniProt Q09472); assay: Inhibition of EP300 (unknown origin) at 1 uM
In short: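 Bromodomain binding panel (32 bromodomains) screened at 1 μM; primary binding read-out reported as percent of control, lower values meaning stronger binding.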

[22] = molecular target: T1, Bromodomain-containing protein 4; assay: Inhibition of BRD4 bromodomain 2 (unknown origin)
[23] = molecular target: Bromodomain and PHD finger-containing protein 3 (Homo sapiens) (UniProt Q9ULD4); assay: Binding affinity to human partial length BRPF3 (E588 to G701 residues) expressed in Escherichia coli BL21 cells assessed as residual binding level at 1 uM measured after 1 hr by quantitative PCR based BROMOscan assay relative to control; in short: as §5
[24] = Tmax in dog plasma at 3 mg/kg, po; format: ADME, organism-based, Canis lupus familiaris
In short: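 Oral dosing in 1% DMSO/0.5% HPMC vehicle (dog 3 mg/kg; rat 10 mg/kg); plasma drug levels measured.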

[25] = Cmax in ICR mouse brain at 50 mg/kg, po administered via gavage measured after 0.25 to 24 hrs by UPLC/MS analysis; format: ADME, organism-based; set-up: dose 50 mg/kg, route oral
In short: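 Male ICR mice dosed orally in 1% DMSO/0.5% HPMC vehicle; plasma or brain drug levels used to derive Tmax, Cmax, AUC0-t, AUC0-inf and T1/2.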

[26] = molecular target: Protein polybromo-1 (Homo sapiens) (UniProt Q86U86); assay: Binding affinity to human partial length PB1 bromodomain 2 (S178 to E291 residues) expressed in Escherichia coli BL21 cells assessed as residual binding level at 1 uM measured after 1 hr by quantitative PCR based BROMOscan assay relative to control; in short: as §1
[27] = Cmax in rat plasma at 10 mg/kg, po; format: ADME, organism-based; set-up: dose 10 mg/kg, route oral
[28] = molecular target: Histone acetyltransferase KAT2A (Homo sapiens) (UniProt Q92830); assay: Binding affinity to human partial length GCN5L2 (E726 to K837 residues) expressed in Escherichia coli BL21 cells assessed as residual binding level at 1 uM measured after 1 hr by quantitative PCR based BROMOscan assay relative to control; in short: as §5
Histone acetyltransferase KAT2A (Homo sapiens), sequence (Q92830 2-837 limits assumed): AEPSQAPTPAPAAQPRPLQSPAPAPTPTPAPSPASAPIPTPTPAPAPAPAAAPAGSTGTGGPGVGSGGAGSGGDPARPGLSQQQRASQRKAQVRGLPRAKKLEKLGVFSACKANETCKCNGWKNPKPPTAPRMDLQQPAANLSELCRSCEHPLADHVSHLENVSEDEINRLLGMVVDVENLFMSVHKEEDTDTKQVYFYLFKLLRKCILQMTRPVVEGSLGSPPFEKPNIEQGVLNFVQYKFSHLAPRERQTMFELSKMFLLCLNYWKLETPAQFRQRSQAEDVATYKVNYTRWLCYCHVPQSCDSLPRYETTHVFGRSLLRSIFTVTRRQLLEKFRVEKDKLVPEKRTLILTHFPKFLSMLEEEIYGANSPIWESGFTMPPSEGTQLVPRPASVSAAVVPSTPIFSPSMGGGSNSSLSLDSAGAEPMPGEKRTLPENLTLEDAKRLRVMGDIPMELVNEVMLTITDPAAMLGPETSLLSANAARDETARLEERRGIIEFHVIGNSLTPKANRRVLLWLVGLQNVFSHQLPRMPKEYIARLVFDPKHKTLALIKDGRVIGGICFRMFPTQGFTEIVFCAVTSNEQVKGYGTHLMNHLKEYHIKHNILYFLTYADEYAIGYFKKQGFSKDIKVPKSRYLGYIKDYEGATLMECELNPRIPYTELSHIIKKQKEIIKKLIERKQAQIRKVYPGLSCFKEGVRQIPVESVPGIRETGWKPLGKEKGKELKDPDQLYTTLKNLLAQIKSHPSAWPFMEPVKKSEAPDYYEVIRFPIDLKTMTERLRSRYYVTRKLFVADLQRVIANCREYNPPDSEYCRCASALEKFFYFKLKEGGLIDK

Protein polybromo-1 (Homo sapiens), sequence (Q86U86 whole entry, the tested form may be a part): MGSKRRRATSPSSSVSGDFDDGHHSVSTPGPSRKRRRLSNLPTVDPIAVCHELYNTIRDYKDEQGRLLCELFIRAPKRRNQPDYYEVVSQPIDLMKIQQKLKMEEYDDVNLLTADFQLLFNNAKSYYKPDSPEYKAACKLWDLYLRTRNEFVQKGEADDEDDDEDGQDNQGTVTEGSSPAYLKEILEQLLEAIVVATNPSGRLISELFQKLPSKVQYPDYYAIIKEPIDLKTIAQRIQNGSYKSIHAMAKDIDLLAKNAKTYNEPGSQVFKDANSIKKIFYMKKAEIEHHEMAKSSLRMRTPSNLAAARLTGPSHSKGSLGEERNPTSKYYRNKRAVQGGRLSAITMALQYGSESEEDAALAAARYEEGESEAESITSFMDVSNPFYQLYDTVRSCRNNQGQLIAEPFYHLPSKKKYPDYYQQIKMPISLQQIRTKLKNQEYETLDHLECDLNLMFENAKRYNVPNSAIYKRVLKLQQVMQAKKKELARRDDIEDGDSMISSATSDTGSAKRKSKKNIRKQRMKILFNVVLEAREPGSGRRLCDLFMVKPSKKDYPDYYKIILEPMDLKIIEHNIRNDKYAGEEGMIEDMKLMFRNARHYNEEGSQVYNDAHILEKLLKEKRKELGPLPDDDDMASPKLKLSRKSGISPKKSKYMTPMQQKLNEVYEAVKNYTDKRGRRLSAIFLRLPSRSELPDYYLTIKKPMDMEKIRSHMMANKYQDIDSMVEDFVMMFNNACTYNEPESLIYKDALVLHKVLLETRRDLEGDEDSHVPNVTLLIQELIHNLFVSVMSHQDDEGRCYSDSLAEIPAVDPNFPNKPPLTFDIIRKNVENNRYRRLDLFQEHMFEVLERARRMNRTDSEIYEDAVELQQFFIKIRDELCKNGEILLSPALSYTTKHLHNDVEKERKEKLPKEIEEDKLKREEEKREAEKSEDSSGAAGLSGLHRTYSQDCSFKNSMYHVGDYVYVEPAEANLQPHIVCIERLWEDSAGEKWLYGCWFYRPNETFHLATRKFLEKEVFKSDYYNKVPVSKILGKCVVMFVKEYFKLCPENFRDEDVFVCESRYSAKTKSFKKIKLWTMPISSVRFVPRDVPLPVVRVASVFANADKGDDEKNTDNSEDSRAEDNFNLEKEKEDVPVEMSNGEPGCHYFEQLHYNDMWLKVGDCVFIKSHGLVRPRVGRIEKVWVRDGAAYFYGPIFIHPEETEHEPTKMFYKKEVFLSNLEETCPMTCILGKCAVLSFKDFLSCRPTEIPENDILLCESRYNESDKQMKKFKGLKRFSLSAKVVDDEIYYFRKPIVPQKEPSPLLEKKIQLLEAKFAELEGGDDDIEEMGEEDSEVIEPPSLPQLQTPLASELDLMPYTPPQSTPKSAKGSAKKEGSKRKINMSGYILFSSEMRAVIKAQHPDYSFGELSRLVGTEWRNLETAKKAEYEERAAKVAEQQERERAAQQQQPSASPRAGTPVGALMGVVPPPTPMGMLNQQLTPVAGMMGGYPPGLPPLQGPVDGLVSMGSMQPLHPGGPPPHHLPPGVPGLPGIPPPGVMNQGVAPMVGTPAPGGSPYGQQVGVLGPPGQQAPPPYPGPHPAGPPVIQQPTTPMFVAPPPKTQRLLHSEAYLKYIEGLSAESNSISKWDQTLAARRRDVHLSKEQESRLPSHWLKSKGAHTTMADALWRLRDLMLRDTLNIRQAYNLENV
Proto-oncogene tyrosine-protein kinase Src (Homo sapiens), sequence (P12931 2-536 limits assumed): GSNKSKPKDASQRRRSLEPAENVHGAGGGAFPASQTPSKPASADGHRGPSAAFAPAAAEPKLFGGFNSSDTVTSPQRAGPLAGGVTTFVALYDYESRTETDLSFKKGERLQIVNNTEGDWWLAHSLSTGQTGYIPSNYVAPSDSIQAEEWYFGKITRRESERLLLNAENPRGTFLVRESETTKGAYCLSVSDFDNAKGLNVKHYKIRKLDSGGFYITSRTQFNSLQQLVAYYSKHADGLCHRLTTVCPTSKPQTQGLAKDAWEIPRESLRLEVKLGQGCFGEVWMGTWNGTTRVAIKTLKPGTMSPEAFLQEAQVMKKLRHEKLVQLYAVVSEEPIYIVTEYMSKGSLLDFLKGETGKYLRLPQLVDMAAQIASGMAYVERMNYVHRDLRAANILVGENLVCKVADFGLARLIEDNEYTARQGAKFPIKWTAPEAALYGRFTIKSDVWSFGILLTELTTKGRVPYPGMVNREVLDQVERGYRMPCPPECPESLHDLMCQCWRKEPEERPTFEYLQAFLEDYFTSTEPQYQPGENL
Voltage-gated inwardly rectifying potassium channel KCNH2, sequence (Q12809 whole entry): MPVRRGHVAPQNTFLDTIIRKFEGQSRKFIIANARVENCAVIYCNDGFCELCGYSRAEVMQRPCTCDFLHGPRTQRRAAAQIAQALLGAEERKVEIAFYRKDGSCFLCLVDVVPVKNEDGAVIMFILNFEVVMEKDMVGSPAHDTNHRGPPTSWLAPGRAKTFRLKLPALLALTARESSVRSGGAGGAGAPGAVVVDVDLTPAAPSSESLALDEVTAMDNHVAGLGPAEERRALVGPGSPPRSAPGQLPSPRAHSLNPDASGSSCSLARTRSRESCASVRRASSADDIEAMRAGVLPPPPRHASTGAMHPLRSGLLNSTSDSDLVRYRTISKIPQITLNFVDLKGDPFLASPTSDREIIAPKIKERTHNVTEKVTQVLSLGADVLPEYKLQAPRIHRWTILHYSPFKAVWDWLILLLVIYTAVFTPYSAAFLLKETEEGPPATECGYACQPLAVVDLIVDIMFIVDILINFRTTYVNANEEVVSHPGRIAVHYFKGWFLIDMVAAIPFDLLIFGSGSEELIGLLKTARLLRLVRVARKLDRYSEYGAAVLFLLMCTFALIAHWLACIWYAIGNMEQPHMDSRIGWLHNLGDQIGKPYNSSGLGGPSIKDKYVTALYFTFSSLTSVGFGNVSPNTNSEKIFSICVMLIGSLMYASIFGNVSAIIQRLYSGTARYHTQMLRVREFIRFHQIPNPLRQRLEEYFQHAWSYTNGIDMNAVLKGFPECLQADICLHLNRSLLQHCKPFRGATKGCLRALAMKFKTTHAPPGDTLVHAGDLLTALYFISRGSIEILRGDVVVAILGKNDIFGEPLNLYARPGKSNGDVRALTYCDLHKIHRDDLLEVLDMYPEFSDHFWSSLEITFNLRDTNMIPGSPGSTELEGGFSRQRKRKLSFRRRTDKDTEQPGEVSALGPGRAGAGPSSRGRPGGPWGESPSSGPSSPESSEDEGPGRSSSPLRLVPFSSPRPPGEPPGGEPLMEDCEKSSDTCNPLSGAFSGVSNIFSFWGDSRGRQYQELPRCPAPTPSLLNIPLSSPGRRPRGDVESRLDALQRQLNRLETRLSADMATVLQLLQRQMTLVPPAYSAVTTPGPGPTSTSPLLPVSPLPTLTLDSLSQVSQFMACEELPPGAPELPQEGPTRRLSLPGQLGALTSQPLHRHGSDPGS

Cc1ccc(-n2nc(C(=O)N3C[C@@H](C)N[C@@H](C)C3)nc2-c2ccc3c(c2)N(C2CCCC2)[C@H](C)C(=O)N3C)cc1
inhibition [1]: Active
Cmax [2]: 1250 ng/mL
Activity [3]: 5 to 20%
inhibition (INH) [4]: Not Active
Activity (MV4-11 [5]): Dose-dependent effect
Activity (MV4-11 [6]): Active
Drug uptake [7]: Active
half-life [8]: 396 min
AUC(0-t) [9]: 747 ng·h/mL
AUC(0-inf) [10]: 2340 ng·h/mL
inhibition [11]: Dose-dependent effect
AUC(0-inf) [12]: 16800 ng·h/mL
t1/2 [13]: 193 min
Activity [14]: < 5%
half-life [15]: 18 min
Activity (NCI-H522): Active
inhibition [16]: Active
Activity [17]: 70 to 100%
AUC(0-inf) [18]: 856 ng·h/mL
AUC(0-t) [19]: 3820 ng·h/mL
inhibition in vivo at 25 mg/kg (MV4-11 [20]): 89.7%
inhibition [21]: inactive
inhibition [22]: Active
Activity [23]: 70 to 100%
Tmax [24]: 30 min
Cmax [25]: 377 ng/mL
Activity [26]: 70 to 100%
Cmax [27]: 182 ng/mL
Activity [28]: 70 to 100%
